From ChEMBL document CHEMBL1671864, “First assessment in humans of the safety, tolerability, pharmacokinetics, and ex vivo pharmacodynamic antimalarial activity of the new artemisinin derivative artemisone” (Antimicrob Agents Chemother, 2008)

Legend:
Homo sapiens [1] = experiment: Toxicity in healthy human assessed as occurrence of adverse event at 40 mg, po administered daily for 3 days as two 20-mg immediate-release tablets during 10 hrs overnight fasting state; assay type: organism-based; conditions: in vivo
Procedure, shortened: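 3-day daily oral tablet dosing in healthy Caucasian men (8 active, 4 placebo per dose). Adverse events were collected by open questioning and spontaneous report. Severity was graded mild (daily activities unaffected), moderate (some interference) or severe (activities not completed).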

Homo sapiens [2] = experiment: Toxicity in healthy human assessed as occurrence of clinically relevant changes in vital signs at 80 mg, po administered daily for 3 days as four 20-mg immediate-release tablets during 10 hrs overnight fasting state; assay type: organism-based; conditions: in vivo
Procedure, shortened: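 Healthy Caucasian men received single ascending doses (10–40 mg solution, 80 mg tablets) or 3-day daily tablet courses, all fasting, with randomized placebo controls. Supine blood pressure, heart rate and resting 12-lead ECG were recorded before and after dosing.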

[3] = Cmax in healthy human plasma at 10 mg, po administered as single ascending doses as solution during 10 hrs overnight fasting state; assay type: ADME, organism-based; set-up: dose 10 mg, route oral
Procedure, shortened: (§1)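 Healthy Caucasian male volunteers, single oral dose with 240 ml water after a 10-h overnight fast. Heparinised venous blood was drawn predose and at 0.25–14 h. Plasma was stored frozen. Parent drug and metabolites M1–M3 were measured by LC/MS-MS (MRM, deuterated internal standard). Noncompartmental analysis gave Cmax observed, t1/2 = 0.693/kel (terminal regression) and MRT = AUMC/AUC. Values are geometric means.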

[4] = AUC in healthy human plasma at 10 mg, po administered as single ascending doses as solution during 10 hrs overnight fasting state; assay type: ADME, organism-based; set-up: dose 10 mg, time < 10 hr, route oral
Procedure, shortened: (§2)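 Single ascending oral doses in healthy Caucasian men, given fasted (10-h overnight) with 240 ml water: 10, 20, 30 or 40 mg as oral solution, or 80 mg as IR tablets. Parent plasma levels by LC/MS-MS over 0.25–14 h. Noncompartmental analysis: kel by terminal-phase least-squares regression, AUC extrapolated to infinity, CL/F = dose/AUC, V/F = CL/F÷kel.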

[5] = Half life in healthy human plasma at 10 mg, po administered as single ascending doses as solution during 10 hrs overnight fasting state; assay type: ADME, organism-based; procedure, shortened: as §1
[6] = Mean residence time in healthy human at 10 mg, po administered as single ascending doses as solution during 10 hrs overnight fasting state; assay type: ADME, organism-based; conditions: in vivo; procedure, shortened: as §1
[7] = Apparent volume of distribution with respect to the bioavailability in healthy human at 10 mg, po administered as single ascending doses as solution during 10 hrs overnight fasting state; assay type: ADME, organism-based; conditions: in vivo, read-out: Vc/F; procedure, shortened: as §2
[8] = Tmax in healthy human plasma at 20 mg, po administered as single ascending doses as solution during 10 hrs overnight fasting state; assay type: ADME, organism-based
Procedure, shortened: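 Healthy Caucasian male volunteers, randomized within each dose group against placebo, given a single oral solution with 240 ml water after a 10-h overnight fast. Plasma sampled predose and at 0.25–14 h, quantified by LC/MS-MS (MRM, deuterated internal standard). Tmax read directly from individual noncompartmental concentration–time data.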

[9] = Mean residence time in healthy human at 20 mg, po administered as single ascending doses as solution during 10 hrs overnight fasting state; assay type: ADME, organism-based; conditions: in vivo; procedure, shortened: as §1
[10] = Apparent oral clearance in healthy human at 20 mg, po administered as single ascending doses as solution during 10 hrs overnight fasting state; assay type: ADME, organism-based; conditions: in vivo; procedure, shortened: as §2
[11] = Apparent volume of distribution with respect to the bioavailability in healthy human at 20 mg, po administered as single ascending doses as solution during 10 hrs overnight fasting state; assay type: ADME, organism-based; conditions: in vivo, read-out: Vc/F; procedure, shortened: as §2
[12] = Mean residence time in healthy human at 30 mg, po administered as single ascending doses as solution during 10 hrs overnight fasting state; assay type: ADME, organism-based; conditions: in vivo; procedure, shortened: as §1
[13] = Apparent oral clearance in healthy human at 30 mg, po administered as single ascending doses as solution during 10 hrs overnight fasting state; assay type: ADME, organism-based; conditions: in vivo; procedure, shortened: as §2
[14] = Apparent volume of distribution with respect to the bioavailability in healthy human at 30 mg, po administered as single ascending doses as solution during 10 hrs overnight fasting state; assay type: ADME, organism-based; conditions: in vivo, read-out: Vc/F; procedure, shortened: as §2
[15] = Half life in healthy human plasma at 40 mg, po administered as single ascending doses as solution during 10 hrs overnight fasting state; assay type: ADME, organism-based; procedure, shortened: as §1
[16] = Mean residence time in healthy human at 40 mg, po administered as single ascending doses as solution during 10 hrs overnight fasting state; assay type: ADME, organism-based; conditions: in vivo; procedure, shortened: as §1
[17] = Tmax in healthy human plasma at 80 mg, po administered as single immediate release tablets during 10 hrs overnight fasting state; assay type: ADME, organism-based
Procedure, shortened: (§3)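 Healthy Caucasian male volunteers (n=6 active, 2 placebo, randomized), single 80 mg dose as four 20-mg tablets with 240 ml water after 10-h fast. Venous lithium-heparin plasma sampled predose and 0.25–14 h; analysed by LC/MS-MS (MRM, deuterated internal standard). Noncompartmental analysis; Tmax observed directly; MRT = AUMC/AUC with extrapolation to infinity via kel.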

[18] = Mean residence time in healthy human at 80 mg, po administered as single immediate release tablets during 10 hrs overnight fasting state; assay type: ADME, organism-based; conditions: in vivo; procedure, shortened: as §3
[19] = Cmax in healthy human plasma at 40 mg, po administered as two 20 mg immediate release tablets daily for 3 days during 10 hrs overnight fasting state measured after 3 day; assay type: ADME, organism-based; set-up: dose 40 mg, route oral
Procedure, shortened: (§4)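 Healthy Caucasian males took tablets once daily for 3 days with 240 ml water after a 10-h fast. Heparinised blood was drawn predose and at 0.25–14 h after the first and last doses. Plasma parent drug and metabolites M1–M3 were measured by LC/MS-MS (MRM, deuterated internal standard). Noncompartmental analysis gave Cmax observed, t1/2 = 0.693/kel and MRT = AUMC/AUC. Values are geometric means.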

[20] = Half life in healthy human plasma at 40 mg, po administered as two 20 mg immediate release tablets daily for 3 days during 10 hrs overnight fasting state measured after 3 day; assay type: ADME, organism-based; procedure, shortened: as §4
Plasma = experiment: Ratio of Cmax in healthy human plasma at 40 mg, po administered as two 20 mg immediate release tablets daily for 3 days during 10 hrs overnight fasting state measured after 1 day to Cmax in healthy human plasma at 40 mg, po administered as two 20 mg immediate release tablets daily for 3 days during 10 hrs overnight fasting state measured after 3 day; assay type: ADME, organism-based; conditions: in vivo
Procedure, shortened: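 Healthy Caucasian men took tablets daily for 3 days with 240 ml water after 10-h fast. Plasma sampled 0.25–14 h after first and last doses, artemisone measured by LC/MS-MS. Accumulation ratio is Cmax or AUC0-∞ after last dose divided by that after first dose. Noncompartmental analysis, geometric means with 95% CI.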

[21] = AUC in healthy human plasma at 80 mg, po administered as four 20 mg immediate release tablets daily for 3 days during 10 hrs overnight fasting state measured after 3 day; assay type: ADME, organism-based; set-up: time < 10 hr, dose 80 mg, route oral
Procedure, shortened: (§5)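 Healthy Caucasian males took 40 mg (2×20-mg IR tablets) or 80 mg (4 tablets) orally daily for 3 days after a 10-h fast. Plasma parent drug was measured by LC/MS-MS from predose to 14 h after the first and third doses. Noncompartmental analysis: AUC by log-linear trapezoid extrapolated via kel, CL/F = dose/AUC, V/F = CL/F÷kel, geometric means.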

[22] = Half life in healthy human plasma at 80 mg, po administered as four 20 mg immediate release tablets daily for 3 days during 10 hrs overnight fasting state measured after 3 day; assay type: ADME, organism-based; procedure, shortened: as §4
[23] = Apparent oral clearance in healthy human at 80 mg, po administered as four 20 mg immediate release tablets daily for 3 days during 10 hrs overnight fasting state measured after 1 day; assay type: ADME, organism-based; conditions: in vivo; procedure, shortened: as §5
[24] = Apparent volume of distribution with respect to the bioavailability in healthy human at 80 mg, po administered as four 20 mg immediate release tablets daily for 3 days during 10 hrs overnight fasting state measured after 1 day; assay type: ADME, organism-based; conditions: in vivo, read-out: Vc/F; procedure, shortened: as §5

For `C[C@H]1[C@H](N2CCS(=O)(=O)CC2)O[C@@H]2O[C@@]3(C)CC[C@H]4[C@H](C)CC[C@@H]1[C@@]24OO3` [ARTEMIFONE], the Activity (Homo sapiens [1]) was “Non-toxic”, the Activity (Homo sapiens [2]) was “Non-toxic” and the Cmax [3] was 40 ng/mL. For the same compound, the AUC at 10 h [4] was 29.5 ng·h/mL, the half-life [5] was 1.51 h and the MRT [6] was 0.98 h. The Vd/F [7] was 8.93 L/kg, the Tmax [8] was 0.5 h and the MRT [9] was 1.79 h. The CL/F [10] was 5080 mL/min, the Vd/F [11] was 19.1 L/kg and the MRT [12] was 2.29 h. For the same compound, the CL/F [13] was 6960 mL/min, the Vd/F [14] was 26.6 L/kg and the half-life [15] was 3.54 h. For the same compound, the MRT [16] was 2.39 h, the Tmax [17] was 0.875 h and the MRT [18] was 2.64 h. For the same compound, the Cmax [19] was 95 ng/mL, the half-life [20] was 4.37 h and the Ratio (Plasma) was 98.5%. It also gave an AUC at 10 h [21] of 337 ng·h/mL, a half-life [22] of 3.07 h and a CL/F [23] of 3880 mL/min. For the same compound, the Vd/F [24] was 13 L/kg.
